Data on eight compounds can be found in ChEMBL document CHEMBL1165970, “Design, synthesis and biological evaluation of trans 2-(thiophen-2-yl)vinyl heteroaromatic iodides” (2010).

One assay has as its system MCF7. Put plainly: Growth inhibition of human MCF7 cells after 3 days by MTT assay. Format: functional. The conditions noted are these: MCF7, 72 h. The method, boiled down:
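MCF-7 mammary adenocarcinoma cells were grown in DMEM (1.0 g/L D-glucose) with 10% heat-inactivated FBS, 2 mM L-alanyl-L-glutamine and penicillin-streptomycin at 37 °C under 5% CO2. Compounds were added 24 h after plating (0.01–100 µM final), with untreated controls. After 3 days, MTT was read at 570 nm; each value is the mean of 8 wells. GI50 was calculated per NCI, 100×(T−T0)/(C−T0)=50.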
For orientation: Formazan colour is commonly taken as a measure of viable cells.

In the next assay the test system is LNCaP. The experiment in a line: Growth inhibition of human LNCAP cells after 3 days by MTT assay. In kind it is functional. Particulars: 72 h. The method in brief: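 LNCap prostate adenocarcinoma cells were grown in RPMI 1640 with 10% heat-inactivated FBS, 2 mM L-alanyl-L-glutamine and penicillin-streptomycin at 37 °C under 5% CO2. Cells were plated, then treated 24 h later at 0.01–100 µM final against untreated controls. MTT was read at 570 nm after 3 days, averaging 8 wells. GI50 was derived by the NCI formula 100×(T−T0)/(C−T0)=50.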

As for `Cn1c(/C=C/c2cccc[n+]2C)cc2ccccc21`, the GI50 (in general, the concentration giving 50% growth inhibition) with MCF7 was 15.1 µM.
In the case of `Cn1cc[n+](C)c1/C=C/c1ccc(-c2cccs2)s1`, the GI50 is 4.68 µM with MCF7 and 6.03 µM in the assay with LNCaP.
Compound `Cn1cccc1/C=C/c1n(C)cc[n+]1C` showed a GI50 in the assay with MCF7 of 100 µM.
Still for that read-out and setting: with `Cn1cc[n+](C)c1/C=C/c1ccc(Br)s1` the figure was 14.5 µM.
For `C[n+]1ccccc1/C=C/c1ccc(-c2ccccc2)s1`, the GI50 was 8.32 µM in the assay with MCF7 and 33.9 µM in the assay on LNCaP.
Taken in the same sequence, the figures for `Cn1cc[n+](C)c1/C=C/c1ccc(-c2ccccc2)s1` were 1.45 µM and 8.32 µM.
As for `C[n+]1ccccc1/C=C/c1cc(-c2ccccc2)cs1`, the GI50 in the assay on MCF7 is 0.525 µM; with LNCaP, 7.59 µM. For the same compound, the LC50 (in general, the concentration that kills 50% of the test population) was 77.6 µM in the assay with MCF7 and 69.2 µM in the assay on LNCaP.
As for `Cn1cc[n+](C)c1/C=C/c1cc(-c2ccccc2)cs1`, the concentration for 50% growth inhibition (GI50) with MCF7 was 1 µM; in the assay with LNCaP, 20 µM.
